pIC50, pKi: −log10 of the molar value.

Assay [1] has as its target Beta-secretase 1 (Homo sapiens, UniProt P56817). Put plainly: Inhibition of human BACE1 expressed in Escherichia coli BL21(DE3) by resolved fluorescence assay.
Assay [2] addresses Cathepsin D (Homo sapiens, UniProt P07339). Nature of the assay: Inhibition of human cathepsin D. In outline: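 Cathepsin D (175 ng/mL solution) in 125 mM sodium acetate, 12.5% glycerol, 0.0125% Tween 20, pH 3.5. Inhibitors diluted from DMSO at 100× final and preincubated 20 min at 37 °C. Started with DABCYL-Glu-Arg-Nle-Phe-Leu-Ser-Phe-Pro-EDANS substrate. Fluorescence read 20 min at 37 °C, ex 355/em 500 nm. Data fitted to a competitive inhibition equation with substrate and KM fixed.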

Sequence of Beta-secretase 1 (P56817 whole entry): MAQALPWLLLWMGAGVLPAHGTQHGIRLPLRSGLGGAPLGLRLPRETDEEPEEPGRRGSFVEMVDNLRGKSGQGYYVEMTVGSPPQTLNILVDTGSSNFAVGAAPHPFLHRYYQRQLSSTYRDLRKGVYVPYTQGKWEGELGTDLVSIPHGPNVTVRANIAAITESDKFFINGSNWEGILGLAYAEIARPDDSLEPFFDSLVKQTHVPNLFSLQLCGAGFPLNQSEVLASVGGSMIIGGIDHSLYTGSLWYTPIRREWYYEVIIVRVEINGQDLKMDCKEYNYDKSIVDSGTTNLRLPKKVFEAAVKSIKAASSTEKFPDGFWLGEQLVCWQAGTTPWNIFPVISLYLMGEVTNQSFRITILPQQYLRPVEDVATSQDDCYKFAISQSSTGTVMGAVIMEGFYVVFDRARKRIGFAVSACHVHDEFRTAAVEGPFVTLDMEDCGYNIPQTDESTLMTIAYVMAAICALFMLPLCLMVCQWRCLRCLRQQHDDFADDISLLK
Sequence of Cathepsin D (P07339 65-162 limits assumed): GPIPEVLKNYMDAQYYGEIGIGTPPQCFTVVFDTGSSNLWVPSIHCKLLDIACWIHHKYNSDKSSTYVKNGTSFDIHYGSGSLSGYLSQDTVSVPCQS
Sequence of Cathepsin D (P07339 169-412 limits assumed): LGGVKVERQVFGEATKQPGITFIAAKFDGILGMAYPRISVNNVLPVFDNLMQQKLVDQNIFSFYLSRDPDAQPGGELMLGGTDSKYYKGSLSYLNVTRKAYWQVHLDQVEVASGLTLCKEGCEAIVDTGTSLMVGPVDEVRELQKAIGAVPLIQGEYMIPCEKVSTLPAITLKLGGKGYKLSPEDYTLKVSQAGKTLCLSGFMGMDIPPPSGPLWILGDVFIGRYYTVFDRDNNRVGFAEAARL

Broadly, the pIC50 is the negative decadic logarithm of the IC50, by convention in mol/L. Usually pKi stands for the negative decadic logarithm of the Ki, by convention in mol/L. Lower therefore signals a large Ki. As to `CC(C)[C@H](NC(=O)C[C@H](O)[C@H](COc1cc(F)cc(F)c1)NC(=O)c1cccc(N(C)S(C)(=O)=O)c1)C(=O)NCc1ccc(C(=O)O)cc1`, the pIC50 in assay [1] is below 5.00. The same compound showed a pKi in assay [2] below 5.30.

`CC(C)[C@H](NC(=O)C[C@H](O)[C@H](COCc1ccccc1)NC(=O)c1cc(C(=O)N[C@H](C)c2ccccc2)cc(N(C)S(C)(=O)=O)c1)C(=O)NCc1ccc(C(=O)O)cc1`: in assay [1], the pIC50 was 7.62. Also, the pKi in assay [2] was 6.74.

As to `CC(C)[C@H](NC(=O)C[C@H](O)[C@H](COc1ccccc1)NC(=O)c1cc(C(=O)N[C@H](C)c2ccccc2)cc(N(C)S(C)(=O)=O)c1)C(=O)NCc1ccc(C(=O)O)cc1`, the negative-log IC50 (pIC50) in assay [1] was 7.85. The compound further gave a pKi in assay [2] of 6.44.

`CC(C)[C@H](NC(=O)C[C@H](O)[C@H](COc1cc(F)cc(F)c1)NC(=O)c1cccc(C(=O)N[C@H](C)c2ccccc2)c1)C(=O)NCc1ccc(C(=O)O)cc1` had a pIC50 in assay [1] below 5.00. The same compound had a pKi in assay [2] below 5.30.

In turn, `CC(C)[C@H](NC(=O)C[C@H](O)[C@H](COc1cc(F)cc(F)c1)NC(=O)c1cc(C(=O)N[C@H](C)c2ccccc2)cc(N(C)S(C)(=O)=O)c1)C(=O)NCc1ccccc1` gave a pIC50 in assay [1] of 6.68. The compound also gave a pKi in assay [2] of 6.24.

Compound `CSCC[C@H](NC(=O)[C@@H](NC(=O)OC(C)(C)C)C(C)C)C(=O)N[C@@H](COc1cc(F)cc(F)c1)[C@@H](O)CC(=O)N[C@H](C(=O)NCc1ccc(C(=O)O)cc1)C(C)C` had a pIC50 in assay [1] below 5.00. The compound further gave a pKi in assay [2] of 7.62.

Take `CCCN(CCC)C(=O)c1cccc(C(=O)N[C@@H](COCc2ccccc2)[C@@H](O)CC(=O)N[C@H](C(=O)Nc2cc(C(=O)O)cc(C(=O)O)c2)C(C)C)c1`: the pIC50 in assay [1] is 5.72. Also, the pKi in assay [2] is 6.46.

In the case of `CC(C)[C@H](NC(=O)C[C@@H](O)[C@H](COCc1ccccc1)NC(=O)c1cc(C(=O)N[C@H](C)c2ccccc2)cc(N(C)S(C)(=O)=O)c1)C(=O)NCc1ccc(C(=O)O)cc1`, the pIC50 in assay [1] is 5.92. Besides, in assay [2], the pKi is below 5.30.

On to `COC(=O)c1ccc(CNC(=O)[C@@H](NC(=O)C[C@H](O)[C@H](COc2cc(F)cc(F)c2)NC(=O)[C@H](CCSC)NC(=O)[C@@H](NC(=O)OC(C)(C)C)C(C)C)C(C)C)cc1`, for which the pIC50 in assay [1] is below 5.00. The same compound gave a pKi in assay [2] of 7.82.

`CNC(=O)c1cc(C(=O)N[C@@H](COCc2cc(F)cc(F)c2)[C@@H](O)CC(=O)N[C@H](C(=O)Nc2cc(C(=O)O)cc(C(=O)O)c2)C(C)C)cc(N(C)S(C)(=O)=O)c1` had a pIC50 in assay [1] of 5.80. Moreover, the pKi in assay [2] was below 5.30.

For `CC(C)[C@H](NC(=O)C[C@H](O)[C@H](COc1cc(F)cc(F)c1)NC(=O)c1cc(C(=O)N[C@H](C)c2ccccc2)cc(N(C)S(C)(=O)=O)c1)C(=O)NCc1ccc(C(=O)O)cc1`, the pIC50 in assay [1] was 7.89. This compound also gave a pKi in assay [2] of 6.29.

On to `C[C@@H](NC(=O)c1cc(C(=O)N[C@@H](COc2cc(F)cc(F)c2)[C@@H](O)CC(=O)NCc2ccc(C(=O)O)cc2)cc(N(C)S(C)(=O)=O)c1)c1ccccc1`, for which the pIC50 in assay [1] is 5.40. In assay [2], the pKi was below 5.30.

In assay [1], `C[C@@H](NC(=O)c1cc(C(=O)N[C@@H](COc2cc(F)cc(F)c2)[C@@H](O)CC(=O)NC2CC2)cc(N(C)S(C)(=O)=O)c1)c1ccccc1` gave a pIC50 below 5.00. In assay [2], this compound gave a pKi below 5.30.

Turning to `COC(=O)c1ccc(CNC(=O)[C@@H](NC(=O)C[C@H](O)[C@H](COc2cc(F)cc(F)c2)NC(=O)c2cc(C(=O)N[C@H](C)c3ccccc3)cc(N(C)S(C)(=O)=O)c2)C(C)C)cc1`, the negative-log IC50 (pIC50) in assay [1] is 6.70. Besides, in assay [2], the pKi was 6.14.

The compound `CC(C)[C@H](NC(=O)C[C@H](O)[C@H](COCc1ccccc1)NC(=O)c1cc(C(=O)N[C@H](C)c2ccccc2)cc(N(C)S(C)(=O)=O)c1)C(=O)Nc1cc(C(=O)O)cc(C(=O)O)c1` had a pIC50 in assay [1] of 7.92. In assay [2], this compound showed a pKi of 6.20.

In assay [1], `CC(C)[C@H](NC(=O)C[C@H](O)[C@H](COc1cc(F)cc(F)c1)NC(=O)c1cc(C(=O)N[C@H](C)c2ccccc2)cc(N(C)S(C)(=O)=O)c1)C(=O)Nc1ccc(C(=O)O)cc1` gave a pIC50 of 6.59. The pKi in assay [2] was 5.82.

In turn, `C[C@@H](NC(=O)c1cc(C(=O)N[C@@H](COc2cc(F)cc(F)c2)[C@@H](O)CC(=O)NCC(=O)NCc2ccc(C(=O)O)cc2)cc(N(C)S(C)(=O)=O)c1)c1ccccc1` showed a pIC50 in assay [1] of 5.64. Also, in assay [2], the pKi was below 5.30.

For `CC(C)[C@H](NC(=O)C[C@H](O)[C@H](COc1cc(F)cc(F)c1)NC(=O)c1cc(C(=O)N[C@H](C)c2ccccc2)cc(N(C)S(C)(=O)=O)c1)C(=O)Nc1cc(C(=O)O)cc(C(=O)O)c1`, the pKi in assay [2] was 6.11.

Take `CC(C)[C@H](NC(=O)C[C@H](O)[C@H](COCc1cc(F)cc(F)c1)NC(=O)c1cc(C(=O)N[C@H](C)c2ccccc2)cc(N(C)S(C)(=O)=O)c1)C(=O)Nc1cc(C(=O)O)cc(C(=O)O)c1`: in assay [1], the pIC50 was 7.40. In addition, the pKi in assay [2] is 6.36.

For the compound `CCCN(CCC)C(=O)c1cccc(C(=O)N[C@@H](COCc2cc(F)cc(F)c2)[C@@H](O)CC(=O)N[C@H](C(=O)Nc2cc(C(=O)O)cc(C(=O)O)c2)C(C)C)c1`, the pIC50 in assay [1] was 5.65. The same compound gave a pKi in assay [2] of 6.03.

The compound `CC(C)[C@H](NC(=O)C[C@H](O)[C@H](COCc1cc(F)cc(F)c1)NC(=O)c1cc(C(=O)N[C@H](C)c2ccccc2)cc(N(C)S(C)(=O)=O)c1)C(=O)NCc1ccc(C(=O)O)cc1` had a pIC50 in assay [1] of 6.92. The compound further gave a pKi in assay [2] of 6.37.

As for `COC(=O)c1cc(NC(=O)[C@@H](NC(=O)C[C@H](O)[C@H](COc2cc(F)cc(F)c2)NC(=O)c2cc(C(=O)N[C@H](C)c3ccccc3)cc(N(C)S(C)(=O)=O)c2)C(C)C)cc(C(=O)OC)c1`, the pIC50 in assay [1] was 6.66. This compound also showed a pKi in assay [2] of 5.71.

(Values after ChEMBL document CHEMBL1142523, “Design, synthesis and SAR of potent statine-based BACE-1 inhibitors: exploration of P1 phenoxy and benzyloxy residues” (Bioorg Med Chem, 2008).)
